Test results reported in ChEMBL document CHEMBL2434966, “Novel N-4-piperazinyl-ciprofloxacin-chalcone hybrids: synthesis, physicochemical properties, anticancer and topoisomerase I and II inhibitory activity” (Eur J Med Chem, 2013).

How the values were obtained:
Type in all cases: functional
OVCAR-5 = experiment: Growth inhibition of human OVCAR5 cells after 48 hrs by sulforhodamine B assay; settings: OVCAR-5, 48 h
Summary of the method: (§1)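 NCI five-dose screen on the full 60-cell-line panel. Cells were given 10-fold dilutions from 10^-4 to 10^-8 M with continuous 48 h exposure, and growth was read by SRB staining. Percent growth was taken from time-zero, control and treated absorbances. GI50, TGI and LC50 were then derived, the GI50 being the concentration that gives a 50% lower net protein increase than control.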

BT-549 [1] = experiment: Growth inhibition of human BT549 cells after 48 hrs by sulforhodamine B assay; settings: BT-549, 48 h
Summary of the method: (§2)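 NCI 60-panel five-dose test at 10-fold dilutions, 10^-4 to 10^-8 M, with 48 h continuous exposure and SRB protein read-out. Percent growth derived from time-zero, untreated-control and treated absorbances. GI50 is the concentration where [(Ti-Tz)/(C-Tz)]×100 = 50. TGI is taken at Ti = Tz. LC50 is taken at [(Ti-Tz)/Tz]×100 = -50.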

A498 = experiment: Growth inhibition of human A498 cells assessed as cell growth at 10^-5 M after 48 hrs by sulforhodamine B assay; settings: A498, 48 h, read-out: Activity
Summary of the method: (§3)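 NCI 60-cell-line primary screen. Single concentration of 10^-5 M, 48 h incubation. End point by sulforhodamine B protein staining read spectrophotometrically. Reported as percent growth of treated cells relative to untreated control cells.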

DU-145 = experiment: Growth inhibition of human DU145 cells assessed as cell growth at 10^-5 M after 48 hrs by sulforhodamine B assay; settings: DU-145, 48 h, read-out: Activity; summary of the method: as §3
[2] = Growth inhibition of human NCI-ADR-RES cells assessed as cell growth at 10^-5 M after 48 hrs by sulforhodamine B assay; settings: read-out: Activity
Summary of the method: (§4)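 NCI 60-cell-line primary one-dose screen. Cells were exposed to a single 10^-5 M concentration for 48 h. The end point was sulforhodamine B protein staining, read spectrophotometrically. Results are reported as percent growth of treated cells relative to untreated control cells.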

CCRF-CEM = experiment: Growth inhibition of human CCRF-CEM cells assessed as cell growth at 10^-5 M after 48 hrs by sulforhodamine B assay; settings: read-out: Activity; summary of the method: as §3
ACHN = experiment: Growth inhibition of human ACHN cells after 48 hrs by sulforhodamine B assay; summary of the method: as §2
HCT-116 [3] = experiment: Growth inhibition of human HCT116 cells after 48 hrs by sulforhodamine B assay; settings: HCT-116, 48 h; summary of the method: as §2
OVCAR-3 = experiment: Growth inhibition of human OVCAR3 cells assessed as cell growth at 10^-5 M after 48 hrs by sulforhodamine B assay; settings: OVCAR-3, 48 h, read-out: Activity; summary of the method: as §4
SK-OV-3 = experiment: Growth inhibition of human SKOV3 cells after 48 hrs by sulforhodamine B assay; settings: SK-OV-3, 48 h; summary of the method: as §1
SN12C [4] = experiment: Growth inhibition of human SN12C cells after 48 hrs by sulforhodamine B assay; summary of the method: as §1
[5] = Growth inhibition of human Hs 578T cells assessed as cell growth at 10^-5 M after 48 hrs by sulforhodamine B assay; settings: read-out: Activity; summary of the method: as §3
HL-60(TB) = experiment: Growth inhibition of human HL-60(TB) cells assessed as cell growth at 10^-5 M after 48 hrs by sulforhodamine B assay; settings: HL-60, 48 h, read-out: Activity
Summary of the method: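 NCI one-dose primary screen: compound added once at 10^-5 M, cultures incubated 48 h, end point by SRB protein-binding dye. Result given as percent growth of treated cells relative to untreated control cells, measured spectrophotometrically.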

MOLT-4 = experiment: Growth inhibition of human MOLT4 cells after 48 hrs by sulforhodamine B assay; settings: MOLT-4, 48 h; summary of the method: as §1
SN12C [6] = experiment: Growth inhibition of human SN12C cells assessed as cell growth at 10^-5 M after 48 hrs by sulforhodamine B assay; settings: read-out: Activity; summary of the method: as §4
HCT-116 [7] = experiment: Growth inhibition of human HCT116 cells assessed as cell growth at 10^-5 M after 48 hrs by sulforhodamine B assay; settings: HCT-116, 48 h, read-out: Activity; summary of the method: as §3
OVCAR-4 = experiment: Growth inhibition of human OVCAR4 cells after 48 hrs by sulforhodamine B assay; settings: OVCAR-4, 48 h; summary of the method: as §1
T47D = experiment: Growth inhibition of human T47D cells after 48 hrs by sulforhodamine B assay
Summary of the method: (§5)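 NCI 60-cell panel, five concentrations (10-fold dilutions, 0.01–100 µM), 48 h continuous exposure; SRB protein stain read spectrophotometrically. Percent growth from time-zero, untreated-control and treated absorbances. GI50 is the concentration giving 50% lower net protein increase than control. Values beyond the tested range are reported as more or less than the highest or lowest concentration.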

Malme-3M = experiment: Growth inhibition of human MALME-3M cells assessed as cell growth at 10^-5 M after 48 hrs by sulforhodamine B assay; settings: read-out: Activity; summary of the method: as §3
SNB-19 = experiment: Growth inhibition of human SNB19 cells after 48 hrs by sulforhodamine B assay; settings: SNB-19, 48 h; summary of the method: as §5
BT-549 [8] = experiment: Growth inhibition of human BT549 cells assessed as cell growth at 10^-5 M after 48 hrs by sulforhodamine B assay; settings: BT-549, 48 h, read-out: Activity; summary of the method: as §3
UACC-257 = experiment: Growth inhibition of human UACC257 cells assessed as cell growth at 10^-5 M after 48 hrs by sulforhodamine B assay; settings: UACC-257, 48 h, read-out: Activity
Summary of the method: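 NCI primary one-dose screen: single concentration of 10^-5 M added to culture, 48 h incubation, SRB protein-dye endpoint. Percent growth of treated cells measured spectrophotometrically against untreated controls.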

NCI-H322M = experiment: Growth inhibition of human NCI-H322M cells after 48 hrs by sulforhodamine B assay; summary of the method: as §1
HOP-62 [9] = experiment: Growth inhibition of human HOP62 cells assessed as cell growth at 10^-5 M after 48 hrs by sulforhodamine B assay; settings: HOP-62, 48 h, read-out: Activity; summary of the method: as §3
HOP-62 [10] = experiment: Growth inhibition of human HOP62 cells after 48 hrs by sulforhodamine B assay; settings: HOP-62, 48 h; summary of the method: as §2
NCI-H23 = experiment: Growth inhibition of human NCI-H23 cells after 48 hrs by sulforhodamine B assay; settings: NCI-H23, 48 h; summary of the method: as §1
[11] = read-out: LC50 (the source's name)

SMILES: O=C(CN1CCN(c2cc3c(cc2F)c(=O)c(C(=O)O)cn3C2CC2)CC1)Nc1ccc(C(=O)/C=C/c2ccccc2)cc1
- GI50 (OVCAR-5): 5.35 µM
- LC50 (OVCAR-5): > 100 µM
- TGI (OVCAR-5): > 100 µM
- GI50 (BT-549 [1]): 3.56 µM
- LC50 (concentration giving 50% net cell kill) (BT-549 [1]): > 100 µM
- TGI (BT-549 [1]): > 100 µM
- growth at 10 µM (A498): 57.7%
- growth at 10 µM (DU-145): 43.1%
- growth at 10 µM [2]: 93.5%
- growth at 10 µM (CCRF-CEM): 15.2%
- GI50 (ACHN): 3.3 µM
- TGI (ACHN): 31.9 µM
- CC50 (ACHN; [11]): > 100 µM
- GI50 (HCT-116 [3]): 0.66 µM
- LC50 (HCT-116 [3]): 9.55 µM
- TGI (HCT-116 [3]): 2.68 µM
- growth at 10 µM (OVCAR-3): 54.9%
- GI50 (SK-OV-3): 27.3 µM
- LC50 (SK-OV-3): > 100 µM
- TGI (SK-OV-3): > 100 µM
- GI50 (SN12C [4]): 3.02 µM
- LC50 (lethal concentration, 50% net cell kill) (SN12C [4]): > 100 µM
- TGI (SN12C [4]): > 100 µM
- growth at 10 µM [5]: 51.9%
- growth at 10 µM (HL-60(TB)): 40.9%
- GI50 (MOLT-4): 5.13 µM
- TGI (MOLT-4): > 100 µM
- CC50 (MOLT-4; [11]): > 100 µM
- growth at 10 µM (SN12C [6]): 11.3%
- growth at 10 µM (HCT-116 [7]): -83.6%
- GI50 (OVCAR-4): 9.47 µM
- TGI (OVCAR-4): > 100 µM
- CC50 (OVCAR-4; [11]): > 100 µM
- GI50 (T47D): 6.66 µM
- LC50 (concentration killing 50% of the cells present at time zero) (T47D): > 100 µM
- TGI (T47D): > 100 µM
- growth at 10 µM (Malme-3M): 51%
- GI50 (SNB-19): 3.05 µM
- LC50 (SNB-19): > 100 µM
- TGI (SNB-19): > 100 µM
- growth at 10 µM (BT-549 [8]): 9.61%
- growth at 10 µM (UACC-257): 61.1%
- GI50 (NCI-H322M): 4.04 µM
- TGI (NCI-H322M): 58.7 µM
- CC50 (NCI-H322M; [11]): > 100 µM
- growth at 10 µM (HOP-62 [9]): 59.4%
- GI50 (HOP-62 [10]): 4.46 µM
- LC50 (concentration killing 50% of starting cells) (HOP-62 [10]): > 100 µM
- TGI (HOP-62 [10]): > 100 µM
- GI50 (NCI-H23): 2.48 µM
- TGI (NCI-H23): 14.3 µM
- CC50 (NCI-H23; [11]): > 100 µM
